Data on 17 compounds can be found in ChEMBL document CHEMBL1806480, “New condensed pyrroles of potential biological interest syntheses and structure-activity relationship studies” (2011).

Structures are written as SMILES. ≈ marks a conversion by molar mass, not a printed value. Calls of active or inactive are those of the source.

The test system of experiment [1] is Rattus norvegicus. The experiment in a line: Antiinflammatory activity in male Sprague-Dawley rat assessed as inhibition of carrageenan-induced rat paw edema dosed subcutaneously equimolar to 70 mg/kg, sc ibuprofen administered 1 hr before carrageenan challenge measured 1 hr post carrageenan challenge relative to control. It counts as functional. To be noted: route subcutaneous. The gist of the method:
(§1)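 Male Sprague-Dawley rats, 150–170 g, 5 per group. Compounds were given subcutaneously in DMSO at doses equimolar to the reference. One hour later, 0.1 mL of 1% carrageenan was injected subplantar into the right hind paw. Right-minus-left paw volume was read by water plethysmometer at 1, 2, 3 and 4 h. %inhibition = (1 − swelling treated/swelling control) × 100. Controls received DMSO s.c. Mean ± SE reported.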

The test system of experiment [2] is Rattus norvegicus. The experiment in a line: Antiinflammatory activity in male Sprague-Dawley rats assessed as inhibition of carrageenan-induced rat paw edema dosed subcutaneously equimolar to 70 mg/kg, sc ibuprofen administered 1 hr before carrageenan challenge measured 2 hrs post carrageenan challenge relative to control. It is filed as functional. To be noted: route subcutaneous. The gist of the method: as §1
(In general: The carrageenan paw model is a standard test of acute inflammation.)

The subject of experiment [3] is Rattus norvegicus. Briefly: Antiinflammatory activity in male Sprague-Dawley rats assessed as inhibition of carrageenan-induced rat paw edema dosed subcutaneously equimolar to 70 mg/kg, sc ibuprofen administered 1 hr before carrageenan challenge measured 3 hrs post carrageenan challenge relative to control. The conditions noted are these: route subcutaneous. It counts as functional. The gist of the method:
as §1

In experiment [4] the test system is Rattus norvegicus. Briefly: Antiinflammatory activity in male Sprague-Dawley rats assessed as inhibition of carrageenan-induced rat paw edema dosed subcutaneously equimolar to 70 mg/kg, sc ibuprofen administered 1 hr before carrageenan challenge measured 4 hrs post carrageenan challenge relative to control. It counts as functional. The conditions noted are these: route subcutaneous. The method in brief:
as §1

Experiment [5] concerns Bacillus subtilis. Briefly: Antimicrobial activity against Bacillus subtilis ATCC 6633 at 20 to 30 ug/ml after 24 hrs by disk diffusion method. It is filed as functional, organism-based. The gist of the method: (§2)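 Disc diffusion per Bauer et al. Inhibition zones were recorded. DMSO served as the solvent control. Amoxicillin and fluconazole served as reference agents.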
Experiment [6] has as its system Staphylococcus aureus. The experiment in a line: Antimicrobial activity against Staphylococcus aureus ATCC 29213 at 20 to 30 ug/ml after 24 hrs by disk diffusion method. It counts as functional, organism-based. The gist of the method: as §2
(In general: Agar diffusion results depend on both activity and mobility in agar.)

Experiment [7] relates to Escherichia coli. The experiment in a line: Antimicrobial activity against Escherichia coli ATCC 25922 at 20 to 30 ug/ml after 24 hrs by disk diffusion method. It is filed as functional, organism-based. The method in brief:
as §2

Experiment [8] concerns Pseudomonas aeruginosa. The experiment in a line: Antimicrobial activity against Pseudomonas aeruginosa ATCC […] at 20 to 30 ug/ml after 24 hrs by disk diffusion method. It is filed as functional, organism-based. The method in brief: as §2
In the next experiment the test system is Candida albicans. Briefly: Antimicrobial activity against Candida albicans ATCC 10231 at 20 to 30 ug/ml after 24 hrs by disk diffusion method. It counts as functional, organism-based. The gist of the method: as §2
For a further experiment, the system named is Mycolicibacterium phlei. Briefly: Antimicrobial activity against Mycobacterium phlei ATCC 10142 at 20 to 30 ug/ml after 24 hrs by disk diffusion method. It is filed as functional, organism-based.
Experiment [9] deals with Bacillus subtilis. Briefly: Antimicrobial activity against Bacillus subtilis ATCC 6633 after 24 hrs by microdilution technique. It counts as functional. The conditions noted are these: for MIC: ATCC 6633, 24 h. The method in brief: (§3)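 MIC by microdilution per NCCLS 1997 guidelines. Bacteria were subcultured overnight on Mueller-Hinton agar at 37 °C and passaged at least twice. Compounds were serially two-fold diluted in DMSO from 1024 to 16, mixed with nutrient agar, and inoculated. Incubation was 37 °C in a humid chamber for 24 h. MIC = lowest concentration completely inhibiting macroscopic growth. DMSO, organism-only and medium-only wells served as controls.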
A general note: Dilution methods test growth across graded concentrations, often in twofold steps.

For experiment [10], the system named is Staphylococcus aureus. Briefly: Antimicrobial activity against Staphylococcus aureus ATCC 29213 after 24 hrs by microdilution technique. It counts as functional. The conditions noted are these: ATCC 29213, 24 h. The method in brief:
as §3

The test system of experiment [11] is Escherichia coli. The experiment in a line: Antimicrobial activity against Escherichia coli ATCC 25922 after 24 hrs by microdilution technique. To be noted: ATCC 25922, 24 h. It is filed as functional. The gist of the method: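 MIC by two-fold serial microdilution on Mueller-Hinton agar per NCCLS 1997. Compounds were dissolved in DMSO at 1024, 512, 256, 128, 64, 32 and 16 […] and mixed with sterile nutrient agar, then inoculated with bacteria subcultured overnight at 37 °C on MHA (passaged at least twice). Incubation was 37 °C in a humid chamber and endpoints were read at 24 h. MIC is the lowest concentration completely inhibiting macroscopic growth. DMSO, organism-only and medium-only wells served as controls.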

In experiment [12] the test system is Pseudomonas aeruginosa. Briefly: Antimicrobial activity against Pseudomonas aeruginosa ATCC […] after 24 hrs by microdilution technique. It is filed as functional. The gist of the method: as §3

One may read the inhibition in vivo as how much of the control response was suppressed. For `Cc1c(-n2c(-c3ccccc3)c(-c3ccccc3)c3c(N/N=C/c4ccccc4)ncnc32)n(C)n(-c2ccccc2)c1=O`, the inhibition in vivo was 47.8% in the experiment with Rattus norvegicus [1], 59.6% in the experiment with Rattus norvegicus [2], 90.8% in the experiment with Rattus norvegicus [3] and 48.4% in the experiment with Rattus norvegicus [4].
Take `CCO/C=N/c1c(C#N)c(-c2ccccc2)c(-c2ccccc2)n1-c1c(C)c(=O)n(-c2ccccc2)n1C`: the result in the experiment on Bacillus subtilis [5], with Staphylococcus aureus [6], in the experiment with Escherichia coli [7], in the experiment with Pseudomonas aeruginosa [8], in the experiment on Candida albicans and with Mycolicibacterium phlei was inactive.
Regarding `Cc1c(-n2c(N)c(C(N)=O)c(-c3ccccc3)c2-c2ccccc2)n(C)n(-c2ccccc2)c1=O`, the outcome in the experiment on Bacillus subtilis [5], in the experiment with Staphylococcus aureus [6], in the experiment with Escherichia coli [7], with Pseudomonas aeruginosa [8], in the experiment with Candida albicans and in the experiment with Mycolicibacterium phlei was inactive. Also, the inhibition in vivo was 19.1% with Rattus norvegicus [1], 26.1% in the experiment with Rattus norvegicus [2], 47.8% with Rattus norvegicus [3] and 62.5% with Rattus norvegicus [4].
Broadly, the MIC is the smallest concentration in the dilution series that meets the test's criterion for growth inhibition. On to `Cc1c(-n2c(-c3ccccc3)c(-c3ccccc3)c3c(=N)[nH]cnc32)n(C)n(-c2ccccc2)c1=O`, for which the inhibition in vivo was 0.89% in the experiment on Rattus norvegicus [1], 2.35% with Rattus norvegicus [2], 11.4% in the experiment on Rattus norvegicus [3] and 27.5% with Rattus norvegicus [4]. The compound further returned an MIC in the experiment with Bacillus subtilis [9] of 512 µg/mL (≈ 1080 µM).
As to `Cc1c(-n2c(-c3ccccc3)c(-c3ccccc3)c3c(=O)[nH]cnc32)n(C)n(-c2ccccc2)c1=O`, the result in the experiment on Bacillus subtilis [5], in the experiment with Staphylococcus aureus [6], in the experiment with Escherichia coli [7], in the experiment on Pseudomonas aeruginosa [8], in the experiment with Candida albicans and with Mycolicibacterium phlei was inactive. Also, the inhibition in vivo came to 63% with Rattus norvegicus [1], 60.6% with Rattus norvegicus [2], 60% with Rattus norvegicus [3] and 27.1% in the experiment with Rattus norvegicus [4]. Besides, the MIC in the experiment with Bacillus subtilis [9] was 256 µg/mL (≈ 541 µM).
Consider `CC1(C)S[C@@H]2[C@H](NC(=O)[C@H](N)c3ccc(O)cc3)C(=O)N2[C@H]1C(=O)O` [AMOXICILLIN], for which the MIC was determined as 1 µg/mL (≈ 2.74 µM) in the experiment on Staphylococcus aureus [10], 256 µg/mL (≈ 701 µM) with Escherichia coli [11], 64 µg/mL (≈ 175 µM) against Pseudomonas aeruginosa [12] and 64 µg/mL (≈ 175 µM) in the experiment on Bacillus subtilis [9].
With `Cc1c(-n2c(-c3ccccc3)c(-c3ccccc3)c3c(Nc4ccccc4)ncnc32)n(C)n(-c2ccccc2)c1=O`, the inhibition in vivo was found to be 1.99% in the experiment with Rattus norvegicus [1], 5.11% with Rattus norvegicus [2], 13% in the experiment on Rattus norvegicus [3] and 27.9% in the experiment on Rattus norvegicus [4].
Regarding `Cc1c(-n2c(-c3ccccc3)c(-c3ccccc3)c3c2ncn2ncnc32)n(C)n(-c2ccccc2)c1=O`, the inhibition in vivo in the experiment with Rattus norvegicus [1] came out at 1.73%; with Rattus norvegicus [2], 4.92%; in the experiment on Rattus norvegicus [3], 9.9%; with Rattus norvegicus [4] it was 28.7%.
On to `Cc1c(-n2c(N)c(C#N)c(-c3ccccc3)c2-c2ccccc2)n(C)n(-c2ccccc2)c1=O`, for which the inhibition in vivo in the experiment with Rattus norvegicus [1] turned out to be 9.5%; in the experiment on Rattus norvegicus [2] it was 36.5%; with Rattus norvegicus [3], 62.6%; with Rattus norvegicus [4], 64.7%. In the experiment on Bacillus subtilis [9], this compound registered an MIC of 512 µg/mL (≈ 1150 µM).
As for `Cc1c(-n2c(-c3ccccc3)c(-c3ccccc3)c3c2ncn2nnnc32)n(C)n(-c2ccccc2)c1=O`, the outcome in the experiment on Bacillus subtilis [5], in the experiment with Staphylococcus aureus [6], with Escherichia coli [7], in the experiment with Pseudomonas aeruginosa [8], with Candida albicans and in the experiment with Mycolicibacterium phlei was inactive.
With `Cc1c(-n2c(-c3ccccc3)c(-c3ccccc3)c3c(Cl)ncnc32)n(C)n(-c2ccccc2)c1=O`, the outcome in the experiment with Bacillus subtilis [5], in the experiment with Staphylococcus aureus [6], with Escherichia coli [7], in the experiment on Pseudomonas aeruginosa [8], in the experiment on Candida albicans and in the experiment on Mycolicibacterium phlei was inactive.
In the case of `Cc1nc2c(c(-c3ccccc3)c(-c3ccccc3)n2-c2c(C)c(=O)n(-c3ccccc3)n2C)c(=O)[nH]1`, the inhibition in vivo in the experiment with Rattus norvegicus [1] was determined as 2.16%; in the experiment on Rattus norvegicus [2], 5.37%; in the experiment with Rattus norvegicus [3], 13.2%; in the experiment on Rattus norvegicus [4], 27.6%. For the same compound, the result with Bacillus subtilis [9] was Active.
As for `Cc1c(-n2c(-c3ccccc3)c(-c3ccccc3)c3c(=S)[nH]cnc32)n(C)n(-c2ccccc2)c1=O`, the result in the experiment with Bacillus subtilis [5], with Staphylococcus aureus [6], in the experiment on Escherichia coli [7], in the experiment with Pseudomonas aeruginosa [8], with Candida albicans and in the experiment with Mycolicibacterium phlei was inactive. The inhibition in vivo in the experiment with Rattus norvegicus [1] worked out at 0%; with Rattus norvegicus [2], 0%; in the experiment on Rattus norvegicus [3] it was 73.3%; in the experiment with Rattus norvegicus [4], 64.3%.
As for `Cc1ccccc1Nc1ncnc2c1c(-c1ccccc1)c(-c1ccccc1)n2-c1c(C)c(=O)n(-c2ccccc2)n1C`, the inhibition in vivo with Rattus norvegicus [1] turned out to be 1.95%; in the experiment with Rattus norvegicus [2], 5.17%; in the experiment with Rattus norvegicus [3], 13.3%; in the experiment on Rattus norvegicus [4] it was 28%.
On to `Cc1c(-n2c(-c3ccccc3)c(-c3ccccc3)c3c(NN)ncnc32)n(C)n(-c2ccccc2)c1=O`, for which the inhibition in vivo with Rattus norvegicus [1] came to 43.7%; with Rattus norvegicus [2], 46.1%; in the experiment on Rattus norvegicus [3] it was 65.1%; with Rattus norvegicus [4], 54%.
Regarding `CC(C)Cc1ccc(C(C)C(=O)O)cc1` (stereo not drawn) [IBUPROFEN], the inhibition in vivo amounted to 6.08% in the experiment with Rattus norvegicus [1], 60.7% in the experiment with Rattus norvegicus [3] and 69.5% in the experiment on Rattus norvegicus [4]. In addition, the inhibition in vivo at 70 mg/kg with Rattus norvegicus [2] (dose equimolar to 70 mg/kg ibuprofen) came out at 45%.
Turning to `CC(=O)Nc1c(C#N)c(-c2ccccc2)c(-c2ccccc2)n1-c1c(C)c(=O)n(-c2ccccc2)n1C`, the minimum inhibitory concentration (MIC) in the experiment on Staphylococcus aureus [10] and with Bacillus subtilis [9] was 256 µg/mL (≈ 525 µM) throughout. For the same compound, the inhibition in vivo is 1.73% in the experiment with Rattus norvegicus [1], 3.07% in the experiment with Rattus norvegicus [2], 66.5% in the experiment on Rattus norvegicus [3] and 46.4% with Rattus norvegicus [4].
